Assay [1] can be described thus: In vitro antimalarial activity against the Plasmodium falciparum FCR3. It counts as functional.
Assay [2] has as its system Plasmodium berghei. The assay can be described thus: (§1) In vivo antimalarial activity against Plasmodium berghei infected mice (Mus musculus). It counts as functional. In outline: (§2)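 Infected mice were dosed, and activity is reported as the doses giving 50% and 90% effect (ED50 and ED90), in µmol/kg.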
The test system of assay [3] is FM3A. The assay can be described thus: Selectivity ratio of cytotoxicity against FM3A cells to antimalarial activity against Plasmodium falciparum FCR3. Format: functional, Mus musculus.
The test system of assay [4] is FM3A. The experiment in a line: In vitro cytotoxicity against mouse mammary FM3A cells. Format: cell-based.
The test system of assay [5] is Plasmodium berghei. The description is as §1. It counts as functional. In a few lines:
as §2
This is another data set of the same source.

SMILES strings stand for the structures.

In the case of `O=C(C[C@@H]1NCCC[C@H]1O)Cn1cnc2ccccc2c1=O` [FEBRIFUGINE], in assay [1], a half-maximal response (EC50) required 0.7 µM. Also, in assay [2], the ED50 (usually the dose at which the effect has come halfway, by size or by number of responders) was 1 µmol/kg and the ED90 stood at 5 µM/kg. In assay [3], the Selectivity was 243.

As to `C[C@@H]1CC[C@H]2[C@@H](C)C(=O)O[C@@H]3O[C@@]4(C)CC[C@@H]1[C@]32OO4` [ARTEMISININ], in assay [1], a half-maximal response (EC50) required 0.01 µM. For the same compound, the ED90 in assay [2] is 46 µM/kg. Also, in assay [3], the Selectivity was 1000.

As to `O=c1c2ccccc2ncn1CC1(O)C[C@@H]2NCCC[C@@H]2O1` (some centres undefined) [ISOFEBRIFUGINE], it took 0.0034 µM to reach a half-maximal effect in assay [1] (EC50). In assay [2], this compound had an ED50 of 211 µmol/kg and an ED90 greater than 267 µM/kg. Moreover, the Selectivity in assay [3] was 53.

`CC1(C)[C@@H](n2cnc3ccccc3c2=O)[C@H](O)C[C@@H]2[C@@H](O)CCCN21`: the results for the EC50 in assay [1] and in assay [4] were 0.3 µM and 85 µM, respectively. Besides, the Selectivity in assay [3] is given as 283.

As for `CC1(C)[C@@H](n2cnc3ccccc3c2=O)C=C[C@@H]2[C@@H](O)CCCN21`, the EC50 (in general, the concentration at which the effect is half-maximal) in assay [1] was 4.8 µM; in assay [4], greater than 32 µM. In addition, the Selectivity in assay [3] is listed as greater than 7.

For `O=c1c2ccccc2ncn1C[C@@H](O)CC1NCCC[C@@H]1O` (some centres undefined), the EC50 in assay [1] amounted to 0.02 µM. In assay [2], this compound gave an ED50 of 2.9 µmol/kg and an ED90 of 22 µM/kg. For the same compound, the Selectivity in assay [3] stood at 750.

With `CC1(C)[C@H](n2cnc3ccccc3c2=O)[C@H](O)C[C@H]2[C@@H](O)CCCN21`, the 50% effective concentration (EC50) in assay [1] is 0.8 µM; in assay [4], greater than 24 µM. Besides, the Selectivity in assay [3] is greater than 30.

`CC(=O)O[C@H]1CCCN2[C@H]1C[C@@H](OC(C)=O)[C@@H](n1cnc3ccccc3c1=O)C2(C)C`: the EC50 in assay [1] is 7 µM; in assay [4], greater than 21 µM. For the same compound, the Selectivity in assay [3] is reported as greater than 3.

Consider `CC1(C)[C@@H](n2cnc3ccccc3c2=O)C(=O)C[C@@H]2C(=O)CCCN21`, for which the EC50 in assay [1] stood at 0.0019 µM; in assay [4] it was 5.9 µM. For the same compound, the Selectivity in assay [3] is recorded as greater than 3105.

Regarding `CC1(C)[C@@H](N2CNc3ccccc3C2=O)[C@@H](O)C[C@@H]2[C@@H](O)CCCN21`, the EC50 in assay [1] was 0.42 µM; in assay [4], greater than 16 µM. Besides, the Selectivity in assay [3] was greater than 38.

The compound `O=c1c2ccccc2ncn1C[C@@H]1C[C@@H]2[C@@H](O)CCCN2CO1` returned an EC50 in assay [4] of 3.8 µM. The figures for the ED50 in assay [5] and in assay [2] were greater than 180 µmol/kg and 82 µmol/kg, respectively. Also, the Selectivity in assay [3] came to 1027.

`COCO[C@H]1CCCN2CO[C@H](Cn3cnc4ccccc4c3=O)C[C@H]12`: the EC50 turned out to be 0.0086 µM in assay [1] and 2.5 µM in assay [4]. Besides, the Selectivity in assay [3] turned out to be 291.

On to `CC1(C)[C@H](n2cnc3ccccc3c2=O)C(=O)C[C@H]2[C@@H](O)CCCN21`, for which the midpoint of the response in assay [1], the EC50, lay at 0.0028 µM. The Selectivity in assay [3] was determined as 857.

Turning to `O=C(CC1NCCC[C@@H]1O)Cn1ccc2ccccc2c1=O` (some centres undefined), the 50% effective concentration (EC50) in assay [1] was 0.5 µM; in assay [4] it was greater than 16 µM. For the same compound, the Selectivity in assay [3] is greater than 32.

With `CNc1ccccc1C(=O)NC1[C@@H](O)C[C@@H]2[C@@H](O)CCCN2C1(C)C` (some centres undefined), the EC50 in assay [1] was 0.6 µM; in assay [4], greater than 17 µM. In addition, the Selectivity in assay [3] is on record as greater than 28.

For `CC(=O)O[C@H]1CCCN(C(C)=O)C1CC(=O)Cn1cnc2ccccc2c1=O` (some centres undefined), the concentration for a half-maximal effect (EC50) was 0.91 µM in assay [1] and greater than 29 µM in assay [4]. In addition, in assay [3], the Selectivity is recorded as greater than 32.

`CCN(CC)CCCC(C)Nc1ccnc2cc(Cl)ccc12` (centres undefined) [CHLOROQUINE] gave a concentration for a half-maximal effect (EC50) in assay [1] of 0.018 µM. In assay [2], this compound had an ED50 of 4.7 µmol/kg and an ED90 of 9.4 µM/kg.

With `CC1(C)[C@@H](n2cnc3ccccc3c2=O)C(=O)C[C@@H]2[C@@H](O)CCCN21`, the EC50 in assay [1] stood at 0.0016 µM. Further, the Selectivity in assay [3] amounted to 238.

Take `O=c1c2ccccc2ccn1CC1(O)CC2NCCC[C@@H]2O1` (some centres undefined): the EC50 in assay [1] was 2.1 µM; in assay [4], greater than 6.3 µM. For the same compound, the Selectivity in assay [3] was greater than 3.

In assay [4], `O=C(CC1NCCC[C@@H]1O)Cn1cnccc1=O` (some centres undefined) gave an EC50 greater than 19 µM. Further, in assay [3], the Selectivity is greater than 32.

As for `O=C(CC1NCCCC1=O)Cn1cnc2ccccc2c1=O` (centres undefined), the EC50 in assay [1] came to 0.02 µM; in assay [4] it was 10 µM. This compound also yielded an ED50 in assay [2] of 1.3 µmol/kg. In assay [2], the ED90 is 6.2 µM/kg. Also, the Selectivity in assay [3] is 500.

`CC(=O)O[C@H]1CCCN2[C@H]1C[C@@H](O)[C@@H](n1cnc3ccccc3c1=O)C2(C)C`: the concentration for a half-maximal effect (EC50) in assay [1] was 0.4 µM; in assay [4], greater than 11 µM. Besides, the Selectivity in assay [3] was greater than 28.

Turning to `CC1(C)[C@@H](n2cnc3ccccc3c2=O)[C@@H](O)C[C@@H]2[C@@H](O)CCCN21`, the EC50 turned out to be 0.4 µM in assay [1] and 2.8 µM in assay [4]. Also, in assay [3], the Selectivity was 70.

As for `CC1(C)[C@@H](n2cnc3ccccc3c2=O)C(=O)C[C@@H]2[C@@H](O)CCC[N+]21[O-]` (some centres undefined), the EC50 is 0.1 µM in assay [1] and greater than 29 µM in assay [4]. In assay [3], the Selectivity was greater than 290.

`CC1(C)[C@@H](n2cnc3ccccc3c2=O)CC[C@@H]2[C@@H](O)CCCN21`: the EC50 is 0.83 µM in assay [1] and greater than 22 µM in assay [4]. In addition, the Selectivity in assay [3] is reported as greater than 27.

As for `O=c1ccncn1CC1(O)CC2NCCC[C@@H]2O1` (some centres undefined), the half-maximal effective concentration (EC50) in assay [1] turned out to be 0.04 µM; in assay [4], 7 µM. Besides, the Selectivity in assay [3] is on record as 175.

Turning to `CC(=O)O[C@H]1CCCN2[C@H]1CC(=O)[C@@H](n1cnc3ccccc3c1=O)C2(C)C`, the EC50 was 0.019 µM in assay [1] and 7 µM in assay [4]. Further, the Selectivity in assay [3] was 368.

Regarding `CCOC(=O)N1CCC[C@H](O)C1CC(=O)Cn1cnc2ccccc2c1=O` (some centres undefined), the results for the half-maximal effective concentration (EC50) in assay [1] and in assay [4] were 4.8 µM and greater than 17 µM, respectively. Besides, the Selectivity in assay [3] is reported as greater than 3.5.

As to `O=c1c2ccccc2ncn1C[C@@H]1C[C@@H]2[C@H](O)CCCN2CO1`, the EC50 is 0.84 µM in assay [1] and greater than 25 µM in assay [4]. In assay [3], the Selectivity was greater than 30.

Take `CC(=O)O[C@H]1CCCN2[C@@H]1CC(=O)[C@H](n1cnc3ccccc3c1=O)C2(C)C`: the EC50 in assay [1] came to 0.0036 µM; in assay [4] it was 1.3 µM. For the same compound, in assay [3], the Selectivity is recorded as 361.

With `COC1=C[C@@H]2[C@@H](O)CCCN2C(C)(C)[C@H]1n1cnc2ccccc2c1=O`, the figures for the EC50 in assay [1] and in assay [4] were 1.3 µM and greater than 66 µM, respectively. Also, the Selectivity in assay [3] is reported as greater than 51.

As to `CC1(C)[C@H](n2cnc3ccccc3c2=O)[C@@H](O)C[C@H]2[C@@H](O)CCCN21`, the results for the EC50 in assay [1] and in assay [4] were 3.4 µM and greater than 100 µM, respectively. Further, in assay [3], the Selectivity is recorded as greater than 28.

The record behind these values is ChEMBL document CHEMBL1135466, “Potent antimalarial febrifugine analogues against the plasmodium malaria parasite” (J Med Chem, 2002).
